Data published in ChEMBL document CHEMBL1926614, “Substituted thiazoles V. synthesis and antitumor activity of novel thiazolo[2,3-b]quinazoline and pyrido[4,3-d]thiazolo[3,2-a]pyrimidine analogues” (2012).
Activity calls are given as the source filed them. The rule behind the calls is not given here.

Tests used:
Type in all cases: functional
[1] = test system: M14; experiment: Growth inhibition of human M14 cells at 10 uM after 48 hrs by coulter counting; conditions: for inhibition of growth at 10 µM: M14, 48 h, read-out: GI
Method in brief: (§1)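 Single-dose primary screen across the full NCI 60-cell-line panel. Stocks were made in DMSO and diluted in PBS to a final DMSO below 1%. Cultures at 6 × 10⁴ cells/ml were run in duplicate wells alongside PBS/DMSO vehicle controls at 37 °C in humidified 5% CO₂. Data were expressed as percent growth of treated cells.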

[2] = test system: UO-31; experiment: Growth inhibition of human UO31 cells at 10 uM after 48 hrs by coulter counting
Method in brief: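 Single-dose screen in the NCI 60 human tumor cell line panel (nine subpanels). Compounds dissolved in DMSO and diluted in phosphate buffered saline, keeping final DMSO below 1%. Added in duplicate wells to cells at 6 × 10⁴ cells/ml. Controls held PBS and DMSO at matching dilutions. Incubated at 37 °C, humidified, 5% CO₂. Reported as percent growth of treated cells.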

[3] = test system: NCI-H226; experiment: Growth inhibition of human NCI-H226 cells at 10 uM after 48 hrs by coulter counting; conditions: NCI-H226, 48 h, read-out: GI; method in brief: as §1
[4] = test system: CCRF-CEM; experiment: Growth inhibition of human CCRF-CEM cells at 10 uM after 48 hrs by coulter counting; conditions: read-out: GI; method in brief: as §1
[5] = test system: NCI-H23; experiment: Growth inhibition of human NCI-H23 cells at 10 uM after 48 hrs by coulter counting; conditions: NCI-H23, 48 h, read-out: GI; method in brief: as §1
[6] = test system: HL-60(TB); experiment: Growth inhibition of human HL-60(TB) cells at 10 uM after 48 hrs by coulter counting; conditions: HL-60, 48 h, read-out: GI
Method in brief: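 Test compound was dissolved in DMSO and diluted in phosphate-buffered saline to a final DMSO level below 1%. Dilutions were plated in duplicate with cell culture at 6 × 10⁴ cells/ml. Vehicle controls held PBS and DMSO at matching dilutions. Incubation was at 37 °C, humidified, under 5% CO₂. Data were reported as percent growth of treated cells.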

[7] = test system: NCI/ADR-RES; experiment: Growth inhibition of human NCI/ADR-RES cells at 10 uM after 48 hrs by coulter counting; conditions: for inhibition of growth at 10 µM: read-out: GI; method in brief: as §1
[8] = Cytotoxicity against human leukemia cells after 48 hrs by coulter counting; conditions: Leukemia cell; for CC50: read-out: LC50 (the source's name)
Method in brief: (§2)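 NCI 60-cell-line panel covering nine tumour subpanels, tested over a 5-log dose range. Compounds were dissolved in DMSO and diluted in phosphate-buffered saline to a final DMSO below 1%. Wells held 6 × 10⁴ cells/ml and were run in duplicate. Controls contained PBS and DMSO at matching dilutions. Incubation was at 37 °C in humidified 5% CO₂. GI₅₀, TGI and LC₅₀ were reported.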

[9] = test system: CAKI-1; experiment: Growth inhibition of human Caki1 cells at 10 uM after 48 hrs by coulter counting; method in brief: as §1
[10] = test system: K562; experiment: Growth inhibition of human K562 cells at 10 uM after 48 hrs by coulter counting; conditions: for inhibition of growth at 10 µM: K562, 48 h, read-out: GI; method in brief: as §1
[11] = Cytotoxicity against human CNS cancer cells after 48 hrs by coulter counting; conditions: Cancer cell lines; method in brief: as §2
[12] = test system: SK-MEL-2; experiment: Growth inhibition of human SK-MEL-2 cells at 10 uM after 48 hrs by coulter counting; conditions: SK-MEL-2, 48 h, read-out: GI; method in brief: as §1
[13] = test system: LOX IMVI; experiment: Growth inhibition of human LOXIMVI cells at 10 uM after 48 hrs by coulter counting; method in brief: as §1
[14] = Cytotoxicity against human melanoma cells after 48 hrs by coulter counting; conditions: Melanoma cell; for CC50: read-out: LC50 (the source's name); method in brief: as §2
[15] = Cytotoxicity against human colon cancer cells after 48 hrs by coulter counting; conditions: Cancer cell lines; method in brief: as §2

Row | Structure (SMILES) | inhibition of growth at 10 µM [1] | growth inhibition (GI) [2] | inhibition of growth at 10 µM [3] | inhibition of growth at 10 µM [4] | inhibition of growth at 10 µM [5] | inhibition of growth at 10 µM [6] | GI50 [8] | TGI [8] | CC50 [8] | GI50 [11] | LC50 [11] | TGI [11] | inhibition of growth at 10 µM [12] | growth inhibition (GI) [13] | GI50 [14] | TGI [14] | CC50 [14] | GI50 [15] | LC50 (concentration giving 50% net cell kill) [15] | TGI [15] | also measured
1 | CCN1CC2=C(N=C3SC=CN3C2c2ccc(OC)cc2)/C(=C/c2ccc(OC)cc2)C1 (centres undefined) | 97.5% | Active | 88% | 97.3% | 54.8% | 84% | 2700 nM | 81.6 µM | > 100 µM | 4.7 µM | 68.2 µM | 9.4 µM | > 10% | Active | 3.5 µM | 10.9 µM | 55 µM | 1700 nM | 6.7 µM | 3.4 µM | inhibition of growth at 10 µM [7]: 76.9%; inhibition of growth at 10 µM ([9]; CAKI-1, 48 h, read-out: GI): 78.3%; growth inhibition (GI) [10]: Active
2 | CCN1CC2=C(N=C3SC=CN3C2c2ccc(OC)c(OC)c2)/C(=C/c2ccc(OC)c(OC)c2)C1 (centres undefined) | 94.3% |  | 53.2% | 94% | 43.9% | 48.3% | 2600 nM | 30.7 µM | > 100 µM | 3.3 µM | 82.8 µM | 26.7 µM | 11.5% | Active | 3.4 µM | 10.1 µM | 44.6 µM | 2000 nM | 29.3 µM | 4.3 µM | inhibition of growth at 10 µM ([2]; UO-31, 48 h, read-out: GI): 40.7%; inhibition of growth at 10 µM [7]: 91.2%; growth inhibition (GI) [9]: Active; inhibition of growth at 10 µM [10]: 95.2%
3 | CCN1CC2=C(N=C3SC=C(C)N3C2c2ccc(OC)c(OC)c2)/C(=C/c2ccc(OC)c(OC)c2)C1 (centres undefined) |  | Active | 98.2% | 97.8% | 67.6% | 72.1% | 4000 nM | 81.9 µM | > 100 µM | 5.7 µM | > 100 µM | 40.1 µM | 27.4% | Active | 2.7 µM | 10.8 µM | 54.4 µM | 2100 nM | 35.3 µM | 5.6 µM | growth inhibition (GI) [1]: Active; growth inhibition (GI) [7]: Active; growth inhibition (GI) [9]: Active; inhibition of growth at 10 µM [10]: 96.4%
